Laboratory results published in ChEMBL document CHEMBL4414562, “Discovery of the First in Vivo Active Inhibitors of the Soluble Epoxide Hydrolase Phosphatase Domain” (J Med Chem, 2019).
Active and inactive are the calls of the source. The rule behind the calls is not given here.

What was measured:
[1] = molecular target: T1, Bifunctional epoxide hydrolase 2 (Rattus norvegicus, UniProt P80299); assay: Inhibition of phosphatase activity of full length rat soluble epoxide hydrolase pre-incubated for 30 mins before FDP substrate addition by fluorescence based assay
T1 sequence (P80299 whole entry): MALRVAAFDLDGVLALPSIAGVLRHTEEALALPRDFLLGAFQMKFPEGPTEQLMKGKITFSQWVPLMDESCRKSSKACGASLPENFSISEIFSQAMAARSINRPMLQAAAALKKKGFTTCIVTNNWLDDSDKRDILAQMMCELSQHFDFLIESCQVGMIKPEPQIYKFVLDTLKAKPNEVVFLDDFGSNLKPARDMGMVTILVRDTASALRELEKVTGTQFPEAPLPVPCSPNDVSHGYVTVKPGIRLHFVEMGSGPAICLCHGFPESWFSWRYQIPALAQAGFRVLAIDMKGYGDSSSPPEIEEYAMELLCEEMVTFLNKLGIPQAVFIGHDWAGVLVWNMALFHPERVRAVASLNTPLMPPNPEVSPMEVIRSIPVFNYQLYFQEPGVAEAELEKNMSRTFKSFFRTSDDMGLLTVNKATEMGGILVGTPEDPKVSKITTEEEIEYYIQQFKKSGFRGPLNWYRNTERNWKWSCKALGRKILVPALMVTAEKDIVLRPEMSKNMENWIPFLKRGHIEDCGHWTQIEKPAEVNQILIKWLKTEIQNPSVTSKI

[2] = molecular target: T2, Bifunctional epoxide hydrolase 2 (Homo sapiens, UniProt P34913); assay: Inhibition of phosphatase activity of full length human soluble epoxide hydrolase pre-incubated for 30 mins before FDP substrate addition by fluorescence based assay
T2 sequence (P34913 whole entry): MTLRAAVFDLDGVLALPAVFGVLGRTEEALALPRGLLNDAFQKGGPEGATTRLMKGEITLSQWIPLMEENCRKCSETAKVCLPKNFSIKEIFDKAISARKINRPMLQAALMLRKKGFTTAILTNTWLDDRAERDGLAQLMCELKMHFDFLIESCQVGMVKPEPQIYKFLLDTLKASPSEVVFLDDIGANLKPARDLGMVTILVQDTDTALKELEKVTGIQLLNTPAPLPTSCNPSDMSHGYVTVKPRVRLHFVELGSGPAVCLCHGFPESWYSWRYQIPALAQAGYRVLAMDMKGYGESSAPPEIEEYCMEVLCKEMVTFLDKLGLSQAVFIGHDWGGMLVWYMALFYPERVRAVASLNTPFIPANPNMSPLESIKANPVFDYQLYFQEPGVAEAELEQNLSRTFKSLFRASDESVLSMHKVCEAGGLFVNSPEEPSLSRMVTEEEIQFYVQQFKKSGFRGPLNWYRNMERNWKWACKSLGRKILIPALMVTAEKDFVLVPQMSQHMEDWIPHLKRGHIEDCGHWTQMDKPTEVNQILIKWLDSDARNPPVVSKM

Homo sapiens [3] = species: Homo sapiens; assay: Inhibition of soluble epoxide hydrolase N-terminal phosphatase domain in human PBMC assessed as reduction in MAG/LPA ratio at 30 uM incubated for 24 hrs by LC-MS/MS analysis
Homo sapiens [4] = species: Homo sapiens; assay: Induction of stabilization of hexa-His-tagged human soluble epoxide hydrolase N-terminal phosphatase domain expressed in Escherichia coli BL21(DE3) at 50 uM by differential scanning fluorimetry
[5] = molecular target: T2, Bifunctional epoxide hydrolase 2; assay: Inhibition of hexa-His-tagged human soluble epoxide hydrolase C-terminal hydrolase domain expressed in Escherichia coli BL21(DE3) pre-incubated for 30 mins before PHOME substrate addition by fluorescence based assay
Rattus norvegicus [6] = assay: Inhibition of sEH-P in Sprague-Dawley rat assessed as effect on ratio of sn1-20:4 LPA to corresponding monoacylglycerol species in plasma at 30 mg/kg, po after 8 hrs by LC-MS/MS analysis; assay type: functional, organism-based
How it was run: (§1)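 Male Sprague-Dawley rats given a single oral dose of 30 mg/kg or vehicle (n = 3 per group). Plasma collected 8 h later. Epoxy fatty acid/diol ratios and LPA/corresponding MAG ratios quantified by LC−MS/MS.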

[7] = Cmax in Sprague-Dawley rat at 30 mg/kg, po monitored over 8 hrs by LC-MS analysis; assay type: ADME, organism-based; design: dose 30 mg/kg, route oral; conditions: in vivo
How it was run: (§2)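 Male Sprague-Dawley rats (n = 3) given a single oral dose of 30 mg/kg. Plasma compound concentration followed over 8 h. Cmax and half-life derived from the plasma concentration–time profile.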

Rattus norvegicus [8] = assay: Inhibition of sEH-H in Sprague-Dawley rat assessed as effect on ratio of 12,13-EpOME to 12,13-DiHOME in plasma at 30 mg/kg, po after 8 hrs by LC-MS/MS analysis; assay type: functional, organism-based; how it was run: as §1
[9] = molecular target: T3, Bifunctional epoxide hydrolase 2 (Homo sapiens) (UniProt P34913); assay: Induction of stabilization of hexa-His-tagged human soluble epoxide hydrolase C-terminal hydrolase domain expressed in Escherichia coli BL21(DE3) at 50 uM by differential scanning fluorimetry
T3 sequence (whole entry): T2 sequence (P34913 whole entry)

[10] = Half life in Sprague-Dawley rat at 30 mg/kg, po monitored over 8 hrs by LC-MS analysis; assay type: ADME, organism-based; conditions: in vivo; how it was run: as §2

| IC50 [1] [µM] | IC50 [2] [µM] | inhibition (Homo sapiens [3]) | Activity (Homo sapiens [4]) | IC50 [5] [µM] | Cmax [7] [µM] | Activity [9] | t1/2 [10] [h] | Structure (SMILES) | inhibition (Rattus norvegicus [6]) | inhibition (Rattus norvegicus [8]) |
| --- | --- | --- | --- | --- | --- | --- | --- | --- | --- | --- |
| 62.5 | 70 |  |  |  |  |  |  | O=C(O)CCc1nc(-c2ccccc2)c(-c2ccccc2)o1 [OXAPROZIN] |  |  |
|  |  | Active | Active | 12 | 128 | inactive | 7 | O=C(O)CCCc1nc(-c2ccc(Cl)c(Cl)c2)c(-c2ccccc2)o1 | Active | inactive |
